Measured values from different studies.
Target: MAP kinase-activated protein kinase 3 (MAPKAPK3, Homo sapiens, UniProt Q16644)

CCN(CC)CCNC(=O)c1c(C)[nH]c(/C=C2\C(=O)Nc3ccc(F)cc32)c1C  inhibition (enzyme activity; inhibitor; 10 µM): 6%
CCN(CC)c1ccc(C2=NNC(=O)CC2C)cc1[N+](=O)[O-] (stereo not shown)  remaining activity (enzyme activity; inhibitor; 10 µM): 100%
FC(F)(F)Oc1cccc(-c2cnc3ccc(-c4ccncc4)nn23)c1  activity vs control (enzyme activity; inhibitor; radiometric; 5 µM): 97%
COc1cc(Nc2cnc(C#N)c(O[C@H](C)CN(C)C)n2)ncc1-c1cnn(C)c1  remaining activity (enzyme activity; inhibitor; radiometric; 1 µM): 96%
Cc1ccc(NC(=O)c2ccc(C)c(C(F)(F)F)c2)cc1C#Cc1nn(C2CCC(O)CC2)c2ncnc(N)c12 (stereo not shown)  remaining signal (cell-free assay; 10 µM): 96%
O=C(Nc1cnn(-c2csc(C(=O)NC3COC3)c2)c1)Nc1ccccc1Cl  remaining activity (enzyme activity; inhibitor; 5 µM): 83.5%
COc1cc2ncnc(Nc3ccc(Oc4ccccc4)cc3C)c2cc1OC  inhibition (enzyme activity; inhibitor; 1 µM): 0%
c1ccc(CNc2nc(N3CCOc4ccccc43)nc3c2CCCC3)cc1  inhibition (target engagement in cells; inhibitor; chemoproteomics; 20 mM): -11.1%
CNc1cccc2cc(C(=O)Nc3ccc(C(=O)O)cc3)c(=O)[nH]c12  inhibition (enzyme activity; inhibitor; 10 µM): -3.2%
CC(C)(C)c1nc(-c2cccc(NS(=O)(=O)c3c(F)cccc3F)c2F)c(-c2ccnc(N)n2)s1  remaining activity (enzyme activity; inhibitor; radiometric; 1 µM): 92%
Cc1cc(NC(=O)c2cccc3cc(-c4cccc5[nH]nc(N)c45)ccc23)ccc1F  activity vs control (enzyme activity; inhibitor; 0.1 µM): 96%
Cc1ccc(Nc2nccc(N(C)c3ccc4c(C)n(C)nc4c3)n2)cc1S(N)(=O)=O  inhibition (enzyme activity; inhibitor; 0.3 µM): -8%
CCCOc1ccc(OC)c(F)c1C(=O)c1ccc(C(=O)N[C@@H]2CNC[C@H]2NC(=O)c2ccc3[nH]ncc3c2)cc1  remaining activity (enzyme activity; inhibitor; 10 µM): 68%
CNC(=O)c1cc(Oc2ccc(NC(=O)Nc3ccc(Cl)c(C(F)(F)F)c3)cc2)ccn1  inhibition (enzyme activity; inhibitor; 0.3 µM): -3%
CC/C(=N\NC(=O)NCc1cccc(O)c1)c1ccc(O)c(C)c1O  inhibition (enzyme activity; inhibitor; 0.1 µM): -6%
O=C1NC(=O)c2cc(Nc3ccc(F)cc3)c(Nc3ccc(F)cc3)cc21  remaining signal (cell-free assay; 0.5 µM): 95.9%
CCOc1cc(-c2nncn2C)ccc1Nc1ncc2cc(C)nc(NCC(C)(C)C)c2n1  inhibition (enzyme activity; inhibitor; FRET; 1 µM): < 15%
Oc1cccc(-c2nc(N3CCOCC3)c3oc4ncccc4c3n2)c1  remaining activity (enzyme activity; inhibitor; 10 µM): 100%
Cc1cnc(NC2CCOCC2)nc1-n1cnc(C(=O)NC(CN)c2cc(F)cc(Cl)c2)c1 (stereo not shown)  remaining activity (enzyme activity; inhibitor; radiometric; 1 µM): 110%
